From ChEMBL document CHEMBL5724801, “EUbOPEN Chemogenomics Library - Multiplex” (2024)
Where “and” joins values, the source holds several entries; their conditions need not be identical. Identical values can stand only once.

System: HEK-293T
Experiment: Multiplex assay against HEK293T
Format: toxicity, cell-based
Conditions: human
Method in brief: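 Values for tubulin, mitochondrial-mass and membrane-permeability phenotypes are per cents of cells with healthy nuclei. These cells were identified by CellPathfinder machine-learning gating of live cells that had been stained at seeding with Hoechst33342, BioTracker Green Microtubule Cytoskeleton Dye, MitoTracker Red and Annexin V Alexa Fluor 680 and imaged on a CQ1 microscope at 37°C and 5% CO2 after compound addition. The gating first set Hoechst high-intensity objects apart from normal cells, then split normal cells into healthy, pyknosed or fragmented nuclei, and pyknosed cells into mitotic or apoptotic.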

[1] = 12 h, 1 µM, compound concentration 1 uM
[2] = 12 h, 10 µM, compound concentration 10 uM
[3] = 24 h, 1 µM, compound concentration 1 uM
[4] = 24 h, 10 µM, compound concentration 10 uM
[5] = 48 h, 1 µM, compound concentration 1 uM
[6] = 48 h, 10 µM, compound concentration 10 uM

## COc1cc(N2CCN(C)CC2)ccc1Nc1nccc(-c2cn(C)c3cnccc23)n1
[1]
  Population Apoptotic (%): 10.14% and 10.53%
  Population Fragmented Nuclei (%): 3.23% and 1.83%
  Population Hoechst High Intensity Objects (%): 0%
  Population Membrane Permeable-Phenotype (%): 0%
  Population Mitotic Cells (%): 89.86% and 89.47%
  Population Normal (%): 100%
  Population Pyknosed Nuclei (%): 31.8% and 87.16%
[2]
  Population Apoptotic (%): 19.35% and 16.13%
  Population Fragmented Nuclei (%): 1.59% and 4.51%
  Population Hoechst High Intensity Objects (%): 0%
  Population Membrane Permeable-Phenotype (%): 0.4% and 2.94%
  Population Mitotic Cells (%): 80.65% and 83.87%
  Population Normal (%): 100%
  Total Cell Count: 314 and 133
[3]
  Population Apoptotic (%): 19.27% and 15.66%
  Population Fragmented Nuclei (%): 1.54% and 3.91%
  Population Healthy Nuclei (%): 81.64% and 31.25%
  Population Hoechst High Intensity Objects (%): 0%
  Population Membrane Permeable-Phenotype (%): 1.13% and 2.5%
  Population Mitochondria Different-Phenotype (%): 11.15% and 10%
  Population Mitotic Cells (%): 80.73% and 84.34%
  Population Normal (%): 100%
  Population Tubulin-Different-Phenotype (%): 12.1% and 5%
[4]
  Population Apoptotic (%): 27.27% and 28.81%
  Population Fragmented Nuclei (%): 2.49% and 1.67%
  Population Healthy Nuclei (%): 87.23% and 49.17%
  Population Hoechst High Intensity Objects (%): 0%
  Population Membrane Permeable-Phenotype (%): 1.07% and 6.78%
  Population Mitochondria Different-Phenotype (%): 7.5% and 3.39%
  Population Mitotic Cells (%): 72.73% and 71.19%
  Population Normal (%): 100%
  Population Tubulin-Different-Phenotype (%): 26.07% and 10.17%
  Total Cell Count: 321 and 120
[5]
  Population Apoptotic (%): 7.58% and 13.11%
  Population Fragmented Nuclei (%): 2.6% and 3.77%
  Population Healthy Nuclei (%): 85.55% and 57.86%
  Population Hoechst High Intensity Objects (%): 0.09% and 0.62%
  Population Membrane Permeable-Phenotype (%): 3.57% and 0%
  Population Mitochondria Different-Phenotype (%): 18.99% and 33.7%
  Population Mitotic Cells (%): 92.42% and 86.89%
  Population Normal (%): 99.91% and 99.38%
[6]
  Population Apoptotic (%): 20% and 25%
  Population Fragmented Nuclei (%): 4.38% and 4.51%
  Population Healthy Nuclei (%): 87.29% and 74.44%
  Population Hoechst High Intensity Objects (%): 0%
  Population Membrane Permeable-Phenotype (%): 2.86% and 0%
  Population Mitochondria Different-Phenotype (%): 21.24% and 29.29%
  Population Mitotic Cells (%): 80% and 75%
  Population Normal (%): 100%
  Population Pyknosed Nuclei (%): 8.33% and 21.05%

## CN1CC[C@@]23CCCC[C@@H]2[C@@H]1Cc1ccc(O)cc13.O=C(O)C(O)C(O)C(=O)O
[1]
  Population Apoptotic (%): 5.07% and 6.25%
  Population Fragmented Nuclei (%): 0% and 2.38%
  Population Healthy Nuclei (%): 61.34% and 21.43%
  Population Hoechst High Intensity Objects (%): 0.28% and 0.59%
  Population Membrane Permeable-Phenotype (%): 0%
  Population Mitochondria Different-Phenotype (%): 31.51% and 13.89%
  Population Mitotic Cells (%): 94.93% and 93.75%
  Population Normal (%): 99.72% and 99.41%
  Population Pyknosed Nuclei (%): 38.66% and 76.19%
  Total Cell Count: 358 and 169
[2]
  Population Apoptotic (%): 7.34% and 9.57%
  Population Fragmented Nuclei (%): 0.33% and 1.28%
  Population Healthy Nuclei (%): 63.93% and 25%
  Population Hoechst High Intensity Objects (%): 0%
  Population Membrane Permeable-Phenotype (%): 0% and 2.56%
  Population Mitochondria Different-Phenotype (%): 30.77%
  Population Mitotic Cells (%): 92.66% and 90.43%
  Population Normal (%): 100%
  Population Pyknosed Nuclei (%): 35.74% and 73.72%
  Total Cell Count: 305 and 156
[3]
  Population Apoptotic (%): 13.27% and 11.22%
  Population Fragmented Nuclei (%): 1.37% and 2.04%
  Population Healthy Nuclei (%): 83.74% and 47.96%
  Population Hoechst High Intensity Objects (%): 0.15% and 0.51%
  Population Membrane Permeable-Phenotype (%): 1.27% and 3.19%
  Population Mitochondria Different-Phenotype (%): 9.98% and 11.7%
  Population Mitotic Cells (%): 86.73% and 88.78%
  Population Normal (%): 99.85% and 99.49%
  Population Tubulin-Different-Phenotype (%): 6.17% and 3.19%
[4]
  Population Apoptotic (%): 10.81% and 11.46%
  Population Fragmented Nuclei (%): 0.62% and 0.67%
  Population Healthy Nuclei (%): 76.45% and 35.33%
  Population Hoechst High Intensity Objects (%): 0%
  Population Membrane Permeable-Phenotype (%): 0.54% and 0%
  Population Mitochondria Different-Phenotype (%): 20.54% and 11.32%
  Population Mitotic Cells (%): 89.19% and 88.54%
  Population Normal (%): 100%
  Population Pyknosed Nuclei (%): 22.93% and 64%
  Population Tubulin-Different-Phenotype (%): 12.16% and 9.43%
[5]
  Population Fragmented Nuclei (%): 4.07% and 2.37%
  Population Healthy Nuclei (%): 87.05% and 78.04%
  Population Hoechst High Intensity Objects (%): 0%
  Population Membrane Permeable-Phenotype (%): 3.59% and 4.18%
  Population Mitochondria Different-Phenotype (%): 11.36% and 7.6%
  Population Mitotic Cells (%): 97.89% and 83.33%
  Population Normal (%): 100%
  Population Pyknosed Nuclei (%): 8.89% and 19.58%
[6]
  Population Fragmented Nuclei (%): 2.47% and 1.7%
  Population Healthy Nuclei (%): 87.64% and 68.94%
  Population Hoechst High Intensity Objects (%): 0%
  Population Membrane Permeable-Phenotype (%): 5.64% and 3.09%
  Population Mitochondria Different-Phenotype (%): 15.29% and 22.84%
  Population Mitotic Cells (%): 95.19% and 81.16%
  Population Normal (%): 100%
  Population Pyknosed Nuclei (%): 9.89% and 29.36%

## Cc1nc2ccc(Oc3ccc(F)cc3)cc2c(=O)n1C[C@H]1CCCN(C(C)C)C1.Cl
[1]
  Population Apoptotic (%): 40% and 61%
  Population Fragmented Nuclei (%): 7% and 5%
  Population Healthy Nuclei (%): 80% and 70%
  Population Membrane Permeable-Phenotype (%): 0%
  Population Mitochondria Different-Phenotype (%): 50% and 69%
  Population Mitotic Cells (%): 60% and 38%
  Population Normal (%): 93% and 72%
  Population Pyknosed Nuclei (%): 11% and 24%
  Population Tubulin-Different-Phenotype (%): 42% and 34%
  Total Cell Count: 381 and 204
[2]
  Population Apoptotic (%): 54% and 61%
  Population Fragmented Nuclei (%): 7% and 8%
  Population Healthy Nuclei (%): 78% and 74%
  Population Hoechst High Intensity Objects (%): 17% and 20%
  Population Membrane Permeable-Phenotype (%): 0%
  Population Mitochondria Different-Phenotype (%): 81% and 94%
  Population Mitotic Cells (%): 45% and 38%
  Population Normal (%): 82% and 79%
  Population Pyknosed Nuclei (%): 13% and 17%
  Population Tubulin-Different-Phenotype (%): 76% and 73%
  Total Cell Count: 405 and 310
[3]
  Population Apoptotic (%): 31% and 37%
  Population Fragmented Nuclei (%): 11%
  Population Healthy Nuclei (%): 80% and 72%
  Population Membrane Permeable-Phenotype (%): 0%
  Population Mitochondria Different-Phenotype (%): 36% and 52%
  Population Mitotic Cells (%): 68% and 62%
  Population Normal (%): 95% and 77%
  Population Pyknosed Nuclei (%): 8% and 16%
  Population Tubulin-Different-Phenotype (%): 27% and 20%
  Total Cell Count: 553 and 281
[4]
  Population Apoptotic (%): 49% and 68%
  Population Fragmented Nuclei (%): 10% and 11%
  Population Healthy Nuclei (%): 73% and 75%
  Population Hoechst High Intensity Objects (%): 12% and 23%
  Population Membrane Permeable-Phenotype (%): 3% and 0%
  Population Mitochondria Different-Phenotype (%): 67% and 88%
  Population Mitotic Cells (%): 50% and 31%
  Population Normal (%): 87% and 76%
  Population Pyknosed Nuclei (%): 15% and 12%
  Population Tubulin-Different-Phenotype (%): 70% and 68%
  Total Cell Count: 525 and 334
[5]
  Population Apoptotic (%): 27% and 60%
  Population Fragmented Nuclei (%): 19% and 13%
  Population Healthy Nuclei (%): 75% and 80%
  Population Hoechst High Intensity Objects (%): 1% and 7%
  Population Membrane Permeable-Phenotype (%): 1% and 0%
  Population Mitochondria Different-Phenotype (%): 22% and 36%
  Population Mitotic Cells (%): 72% and 39%
  Population Normal (%): 98% and 92%
  Population Pyknosed Nuclei (%): 5% and 6%
  Population Tubulin-Different-Phenotype (%): 14%
  Total Cell Count: 901 and 380
[6]
  Population Apoptotic (%): 47% and 67%
  Population Fragmented Nuclei (%): 15% and 17%
  Population Healthy Nuclei (%): 74% and 72%
  Population Hoechst High Intensity Objects (%): 11% and 22%
  Population Membrane Permeable-Phenotype (%): 2% and 0%
  Population Mitochondria Different-Phenotype (%): 60% and 69%
  Population Mitotic Cells (%): 52% and 32%
  Population Normal (%): 88% and 78%
  Population Pyknosed Nuclei (%): 9%
  Population Tubulin-Different-Phenotype (%): 62% and 58%
  Total Cell Count: 754 and 459

## CC1(COc2ccc3c(c2)ncn3-c2ccc3cccc(N4CCC(N)CC4)c3n2)COC1 [CRENOLANIB]
[1]
  Population Apoptotic (%): 58% and 34%
  Population Fragmented Nuclei (%): 14% and 10%
  Population Healthy Nuclei (%): 79% and 80%
  Population Hoechst High Intensity Objects (%): 3% and 6%
  Population Membrane Permeable-Phenotype (%): 2% and 1%
  Population Mitochondria Different-Phenotype (%): 23% and 51%
  Population Mitotic Cells (%): 41% and 65%
  Population Normal (%): 96% and 93%
  Population Pyknosed Nuclei (%): 6% and 8%
  Population Tubulin-Different-Phenotype (%): 46% and 51%
  Total Cell Count: 412 and 332
[2]
  Population Apoptotic (%): 69% and 55%
  Population Fragmented Nuclei (%): 67% and 64%
  Population Healthy Nuclei (%): 13% and 17%
  Population Hoechst High Intensity Objects (%): 67% and 69%
  Population Membrane Permeable-Phenotype (%): 0%
  Population Mitochondria Different-Phenotype (%): 84% and 90%
  Population Mitotic Cells (%): 30% and 45%
  Population Normal (%): 32% and 30%
  Population Pyknosed Nuclei (%): 18% and 17%
  Population Tubulin-Different-Phenotype (%): 68% and 50%
  Total Cell Count: 423 and 376
[3]
  Population Apoptotic (%): 29% and 45%
  Population Fragmented Nuclei (%): 20% and 15%
  Population Healthy Nuclei (%): 66% and 73%
  Population Hoechst High Intensity Objects (%): 2% and 6%
  Population Membrane Permeable-Phenotype (%): 2% and 1%
  Population Mitochondria Different-Phenotype (%): 22% and 33%
  Population Mitotic Cells (%): 70% and 54%
  Population Normal (%): 97% and 93%
  Population Pyknosed Nuclei (%): 12% and 11%
  Population Tubulin-Different-Phenotype (%): 23% and 35%
  Total Cell Count: 547 and 415
[4]
  Population Apoptotic (%): 72%
  Population Fragmented Nuclei (%): 60% and 69%
  Population Healthy Nuclei (%): 16% and 15%
  Population Hoechst High Intensity Objects (%): 56% and 63%
  Population Membrane Permeable-Phenotype (%): 0%
  Population Mitochondria Different-Phenotype (%): 89% and 94%
  Population Mitotic Cells (%): 27%
  Population Normal (%): 43% and 36%
  Population Pyknosed Nuclei (%): 23% and 14%
  Population Tubulin-Different-Phenotype (%): 92% and 73%
  Total Cell Count: 394 and 334
[5]
  Population Apoptotic (%): 29% and 47%
  Population Fragmented Nuclei (%): 19% and 23%
  Population Healthy Nuclei (%): 72% and 70%
  Population Hoechst High Intensity Objects (%): 1%
  Population Membrane Permeable-Phenotype (%): 1%
  Population Mitochondria Different-Phenotype (%): 17% and 21%
  Population Mitotic Cells (%): 70% and 52%
  Population Normal (%): 98%
  Population Pyknosed Nuclei (%): 7% and 6%
  Population Tubulin-Different-Phenotype (%): 10% and 14%
  Total Cell Count: 844 and 639
[6]
  Population Apoptotic (%): 86% and 84%
  Population Fragmented Nuclei (%): 51% and 47%
  Population Healthy Nuclei (%): 17% and 22%
  Population Hoechst High Intensity Objects (%): 41% and 49%
  Population Membrane Permeable-Phenotype (%): 0%
  Population Mitochondria Different-Phenotype (%): 97% and 96%
  Population Mitotic Cells (%): 13% and 15%
  Population Normal (%): 59% and 50%
  Population Pyknosed Nuclei (%): 30%
  Population Tubulin-Different-Phenotype (%): 95% and 96%
  Total Cell Count: 400 and 298
